Measurements as given in ChEMBL document CHEMBL1687863, “Terpenoids and norlignans from Metasequoia glyptostroboides” (J Nat Prod, 2011).
pIC50: −log10 of the molar value.

Each compound was assayed on HL-60 (assay: Cytotoxicity against human HL60 cells after 48 hrs by MTT assay). Conditions: HL-60, 48 h.
Format: functional, cell-based
In short: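 Cells seeded 12 h before treatment, then exposed continuously to a range of compound concentrations for 48 h. MTT added for a further 4 h, followed by 20% SDS and 12 h at room temperature. OD read at 595 nm; IC50 calculated by the Reed and Muench method.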
Compound `C=C1CC[C@H]2[C@](C)(O)[C@H](C)CC[C@]2(C)[C@H]1CC/C(C)=C/C(=O)O` [METASEQUOIC ACID C] has a pIC50 of under 4.40. Compound `COc1ccc([C@H]2[C@@H]([C@H](OC(=O)[C@](OC)(c3ccccc3)C(F)(F)F)c3ccc(OC)c(OC)c3)OC[C@H]2OC(=O)[C@](OC)(c2ccccc2)C(F)(F)F)cc1` has a pIC50 of under 4.40. With `C=C1C=C[C@@H](C(C)C)[C@]12CC=C(C(=O)O)CC2` the pIC50 was under 4.40. Compound `OC[C@@H](O)[C@@H](/C=C/c1ccc(O)cc1)c1ccc(O)c(O)c1` [SEQUIRIN C] has a pIC50 of 5.26. `C=CC(=C)CC[C@@H]1[C@@]2(C)CCC[C@](C)(COC(=O)/C=C/c3ccc(O)cc3)[C@@H]2CC[C@@]1(C)O` gave a pIC50 of 4.84. `COc1cc([C@@H](O)[C@H]2OC[C@@H](O)[C@H]2c2ccc(O)cc2)ccc1O` [METASEQUIRIN F] showed a pIC50 of under 4.40. Compound `COc1ccc([C@H]2[C@@H]([C@H](O)c3ccc(OC)c(OC)c3)OC[C@H]2O)cc1` has a pIC50 of under 4.40. `COc1ccc([C@H]2[C@@H]([C@H](OC(=O)[C@@](OC)(c3ccccc3)C(F)(F)F)c3ccc(OC)c(OC)c3)OC[C@H]2OC(=O)[C@@](OC)(c2ccccc2)C(F)(F)F)cc1` showed a pIC50 of under 4.40. `COc1cc(/C=C/[C@@H](c2ccc(O)c(OC)c2)[C@H](O)CO)ccc1O` [METASEQUIRIN D] was tested, and the pIC50 was under 4.40. For `COc1cc([C@H]2[C@@H]([C@H](O)c3ccc(O)c(OC)c3)OC[C@H]2O)ccc1O` [METASEQUIRIN E], the pIC50 was under 4.40. For `C=C[C@]1(C)CC2=C(C[C@@H]1O)[C@@]1(C)CCC[C@@](C)(C(=O)O)[C@@H]1CC2`, the pIC50 was under 4.40. In the case of `C=C(C)C(CC)CC[C@@H](C)[C@H]1CC[C@@]2(C)[C@@H]3CC[C@@H](C(C)(C)O)[C@@]4(CCC(=O)O)C[C@@]34CC[C@]12C` (some centres not stated) [METASEGLYPTORIN A], the pIC50 was under 4.40.
